According to ChEMBL document CHEMBL1138520, “Molecular and conformational determinants of pituitary adenylate cyclase-activating polypeptide (PACAP) for activation of the PAC1 receptor” (J Med Chem, 2009):
Active and inactive are the calls of the source. The rule behind the calls is not given here.

Legend:
[1] = target: T1, Pituitary adenylate cyclase-activating polypeptide type I receptor (Homo sapiens, UniProt P41586); assay: Displacement of [125I]Ac-PACAP27 from human recombinant PAC1 receptor expressed in CHO cells by gamma- counter; format: cell-based
Target sequence in this assay (P41586 whole entry): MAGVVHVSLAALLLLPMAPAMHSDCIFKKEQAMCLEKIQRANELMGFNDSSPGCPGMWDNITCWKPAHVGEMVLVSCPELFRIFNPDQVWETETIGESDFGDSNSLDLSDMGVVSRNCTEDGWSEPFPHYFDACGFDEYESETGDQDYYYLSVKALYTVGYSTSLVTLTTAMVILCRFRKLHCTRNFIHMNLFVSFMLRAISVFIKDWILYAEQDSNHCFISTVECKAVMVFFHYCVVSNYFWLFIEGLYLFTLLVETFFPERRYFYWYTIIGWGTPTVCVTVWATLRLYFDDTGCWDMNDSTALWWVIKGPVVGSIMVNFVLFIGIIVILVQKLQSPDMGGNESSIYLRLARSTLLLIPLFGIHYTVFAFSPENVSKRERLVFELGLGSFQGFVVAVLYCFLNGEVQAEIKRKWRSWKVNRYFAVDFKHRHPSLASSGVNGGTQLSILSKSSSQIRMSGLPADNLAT

[2] = target: T1, Pituitary adenylate cyclase-activating polypeptide type I receptor; assay: Agonist activity at human recombinant PAC1 receptor expressed in CHO cells assessed as PACAP38-induced calcium mobilization at 1 uM by FLIPR assay; format: functional, cell-based
Target sequence in this assay (P41586 whole entry): as above

[3] = target: T1, Pituitary adenylate cyclase-activating polypeptide type I receptor; assay: Agonist activity at human recombinant PAC1 receptor expressed in CHO cells assessed as PACAP38-induced calcium mobilization at 1 uM by FLIPR assay relative to PACAP38; format: functional, cell-based
Target sequence in this assay (P41586 21-468 limits assumed): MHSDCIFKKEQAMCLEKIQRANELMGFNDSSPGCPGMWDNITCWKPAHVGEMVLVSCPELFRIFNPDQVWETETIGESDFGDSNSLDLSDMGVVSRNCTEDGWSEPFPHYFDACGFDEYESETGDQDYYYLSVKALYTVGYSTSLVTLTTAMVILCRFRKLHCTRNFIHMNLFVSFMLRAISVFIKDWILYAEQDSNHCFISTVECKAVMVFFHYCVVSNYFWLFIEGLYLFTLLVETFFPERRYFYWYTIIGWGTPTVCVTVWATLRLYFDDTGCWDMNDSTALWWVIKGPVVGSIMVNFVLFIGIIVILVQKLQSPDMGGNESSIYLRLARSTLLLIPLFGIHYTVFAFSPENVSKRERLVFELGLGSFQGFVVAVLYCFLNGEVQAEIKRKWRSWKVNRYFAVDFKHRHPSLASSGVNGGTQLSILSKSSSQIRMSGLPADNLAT

[4] = target: T1, Pituitary adenylate cyclase-activating polypeptide type I receptor; assay: Antagonist activity at human recombinant PAC1 receptor expressed in CHO cells assessed as reduction in PACAP38-induced calcium mobilization at 10 uM by FLIPR assay; format: functional, cell-based
In short: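 Fluo-4-loaded CHO cells stably expressing human PAC1 were exposed for 15 min to 10^-5 M peptide before reading. They were then challenged with 10^-6 M PACAP38, and the reduction in fluorescence calcium response was recorded (ex 480/em 525 nm, 150 s).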
Target sequence in this assay (P41586 21-468 limits assumed): as above

[5] = target: T1, Pituitary adenylate cyclase-activating polypeptide type I receptor; assay: Antagonist activity at human recombinant PAC1 receptor expressed in CHO cells assessed as reduction in PACAP38-induced calcium mobilization by FLIPR assay; format: functional, cell-based; settings: read-out: pA2 (converted)
In short: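 PAC1-CHO cells were loaded with fluo-4 and preincubated 15 min with antagonist at 0.1, 1 or 10 µM. PACAP38 concentration-response curves for calcium mobilization were then recorded. pA2 was estimated by Schild plot from concentration ratios; 4-10 independent assays in duplicate.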
Target sequence in this assay (P41586 whole entry): as the sequence (P41586 whole entry) above

| SMILES | IC50 [1] | EC50 [2] | Emax [3] | Activity [4] | Kb [5] |
| --- | --- | --- | --- | --- | --- |
| CC[C@H](C)[C@H](NC(=O)CN(C)C(=O)[C@H](CC(=O)O)NC(=O)[C@H](CO)NC(=O)[C@@H](N)Cc1cnc[nH]1)C(=O)N[C@@H](Cc1ccccc1)C(=O)N[C@H](C(=O)N[C@@H](CC(=O)O)C(=O)N[C@@H](CO)C(=O)N[C@@H](Cc1ccc(O)cc1)C(=O)N[C@@H](CO)C(=O)N[C@@H](CCCNC(=N)N)C(=O)N[C@@H](Cc1ccc(O)cc1)C(=O)N[C@@H](CCCNC(=N)N)C(=O)N[C@@H](CCCCN)C(=O)N[C@@H](CCC(N)=O)C(=O)N[C@@H](CCSC)C(=O)N[C@@H](C)C(=O)N[C@H](C(=O)N[C@@H](CCCCN)C(=O)N[C@@H](CCCCN)C(=O)N[C@@H](Cc1ccc(O)cc1)C(=O)N[C@@H](CC(C)C)C(=O)N[C@@H](C)C(=O)N[C@@H](C)C(=O)N[C@H](C(=O)N[C@@H](CC(C)C)C(N)=O)C(C)C)C(C)C)[C@@H](C)O | 308 nM | Not Active | inactive | inactive | – |
| CC[C@H](C)[C@H](NC(=O)CN(C)C(=O)[C@H](CC(=O)O)NC(=O)[C@H](CO)NC(=O)[C@@H](N)Cc1cnc[nH]1)C(=O)N[C@@H](Cc1ccccc1)C(=O)N[C@H](C(=O)N[C@@H](CC(=O)O)C(=O)N[C@@H](CO)C(=O)N[C@@H](Cc1ccc(O)cc1)C(=O)N[C@@H](CO)C(=O)N[C@@H](CCCNC(=N)N)C(=O)N[C@@H](Cc1ccc(O)cc1)C(=O)N[C@@H](CCCNC(=N)N)C(=O)N[C@@H](CCCCN)C(=O)N[C@@H](CCC(N)=O)C(=O)N[C@@H](CCSC)C(=O)N[C@@H](C)C(=O)N[C@H](C(=O)N[C@@H](CCCCN)C(=O)N[C@@H](CCCCN)C(=O)N[C@@H](Cc1ccc(O)cc1)C(=O)N[C@@H](CC(C)C)C(=O)N[C@@H](C)C(=O)N[C@@H](C)C(=O)N[C@H](C(=O)N[C@@H](CC(C)C)C(=O)NCC(=O)N[C@@H](CCCCN)C(=O)N[C@@H](CCCNC(=N)N)C(=O)N[C@@H](Cc1ccc(O)cc1)C(=O)N[C@@H](CCCCN)C(=O)N[C@@H](CCC(N)=O)C(=O)N[C@@H](CCCNC(=N)N)C(=O)N[C@H](C(=O)N[C@@H](CCCCN)C(=O)N[C@@H](CC(N)=O)C(=O)N[C@@H](CCCCN)C(N)=O)C(C)C)C(C)C)C(C)C)[C@@H](C)O | 97 nM | Not Active | inactive | – | 4.07 nM |
| CC[C@H](C)[C@@H](C(=O)N[C@@H](Cc1ccccc1)C(=O)N[C@H](C(=O)N[C@@H](CC(=O)O)C(=O)N[C@@H](CO)C(=O)N[C@@H](Cc1ccc(O)cc1)C(=O)N[C@@H](CO)C(=O)N[C@@H](CCCNC(=N)N)C(=O)N[C@@H](Cc1ccc(O)cc1)C(=O)N[C@@H](CCCNC(=N)N)C(=O)N[C@@H](CCCCN)C(=O)N[C@@H](CCC(N)=O)C(=O)N[C@@H](CCSC)C(=O)N[C@@H](C)C(=O)N[C@H](C(=O)N[C@@H](CCCCN)C(=O)N[C@@H](CCCCN)C(=O)N[C@@H](Cc1ccc(O)cc1)C(=O)N[C@@H](CC(C)C)C(=O)N[C@@H](C)C(=O)N[C@@H](C)C(=O)N[C@H](C(=O)N[C@@H](CC(C)C)C(=O)NCC(=O)N[C@@H](CCCCN)C(=O)N[C@@H](CCCNC(=N)N)C(=O)N[C@@H](Cc1ccc(O)cc1)C(=O)N[C@@H](CCCCN)C(=O)N[C@@H](CCC(N)=O)C(=O)N[C@@H](CCCNC(=N)N)C(=O)N[C@H](C(=O)N[C@@H](CCCCN)C(=O)N[C@@H](CC(N)=O)C(=O)N[C@@H](CCCCN)C(N)=O)C(C)C)C(C)C)C(C)C)[C@@H](C)O)N(C)C(=O)CNC(=O)[C@H](CC(=O)O)NC(=O)[C@H](CO)NC(=O)[C@@H](N)Cc1cnc[nH]1 | 158 nM | Not Active | inactive | – | 52.5 nM |

Stronger by IC50 [1], values ahead:

| IC50 [1] | EC50 [2] | Emax [3] | Activity [4] | Kb [5] | SMILES |
| --- | --- | --- | --- | --- | --- |
| 76.3 nM | Not Active | inactive | – | 35.5 nM | CC[C@H](C)[C@H](NC(=O)CNC(=O)[C@H](CC(=O)O)NC(=O)[C@H]1CCCN1C(=O)[C@@H](N)Cc1cnc[nH]1)C(=O)N[C@@H](Cc1ccccc1)C(=O)N[C@H](C(=O)N[C@@H](CC(=O)O)C(=O)N[C@@H](CO)C(=O)N[C@@H](Cc1ccc(O)cc1)C(=O)N[C@@H](CO)C(=O)N[C@@H](CCCNC(=N)N)C(=O)N[C@@H](Cc1ccc(O)cc1)C(=O)N[C@@H](CCCNC(=N)N)C(=O)N[C@@H](CCCCN)C(=O)N[C@@H](CCC(N)=O)C(=O)N[C@@H](CCSC)C(=O)N[C@@H](C)C(=O)N[C@H](C(=O)N[C@@H](CCCCN)C(=O)N[C@@H](CCCCN)C(=O)N[C@@H](Cc1ccc(O)cc1)C(=O)N[C@@H](CC(C)C)C(=O)N[C@@H](C)C(=O)N[C@@H](C)C(=O)N[C@H](C(=O)N[C@@H](CC(C)C)C(=O)NCC(=O)N[C@@H](CCCCN)C(=O)N[C@@H](CCCNC(=N)N)C(=O)N[C@@H](Cc1ccc(O)cc1)C(=O)N[C@@H](CCCCN)C(=O)N[C@@H](CCC(N)=O)C(=O)N[C@@H](CCCNC(=N)N)C(=O)N[C@H](C(=O)N[C@@H](CCCCN)C(=O)N[C@@H](CC(N)=O)C(=O)N[C@@H](CCCCN)C(N)=O)C(C)C)C(C)C)C(C)C)[C@@H](C)O |
| 56.7 nM | Not Active | inactive | – | 11 nM | CSCC[C@H](NC(=O)[C@H](CCC(N)=O)NC(=O)[C@H](CCCCN)NC(=O)[C@H](CCCNC(=N)N)NC(=O)[C@H](Cc1ccc(O)cc1)NC(=O)[C@H](CCCNC(=N)N)NC(=O)[C@H](CO)NC(=O)[C@H](Cc1ccc(O)cc1)NC(=O)[C@H](CO)NC(=O)[C@H](CC(=O)O)NC(=O)[C@@H](NC(=O)[C@@H](N)Cc1ccccc1)[C@@H](C)O)C(=O)N[C@@H](C)C(=O)N[C@H](C(=O)N[C@@H](CCCCN)C(=O)N[C@@H](CCCCN)C(=O)N[C@@H](Cc1ccc(O)cc1)C(=O)N[C@@H](CC(C)C)C(=O)N[C@@H](C)C(=O)N[C@@H](C)C(=O)N[C@H](C(=O)N[C@@H](CC(C)C)C(=O)NCC(=O)N[C@@H](CCCCN)C(=O)N[C@@H](CCCNC(=N)N)C(=O)N[C@@H](Cc1ccc(O)cc1)C(=O)N[C@@H](CCCCN)C(=O)N[C@@H](CCC(N)=O)C(=O)N[C@@H](CCCNC(=N)N)C(=O)N[C@H](C(=O)N[C@@H](CCCCN)C(=O)N[C@@H](CC(N)=O)C(=O)N[C@@H](CCCCN)C(N)=O)C(C)C)C(C)C)C(C)C |
